Assay results from publication PMC4987166 (Clinical cancer research : an official journal of the …, 2016).

Assays:
[1] = tested on: EWS-FLI1 target genes (NR0B1); test: Quantitative RT-PCR of NR0B1 and EWS-FLI1 target gene expression in TC32 cells; format: cell-based; conditions: for concentration showing equivalent suppression of EWS-FLI1 targets NR0B1, EZH2, and ID2: qPCR, 12 h
Ewing sarcoma cells = test: Cell proliferation / cell viability IC50 at 48 h; format: cell-based; conditions: read-out: cell viability IC50; 48 h of treatment
How it was run: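 Ewing sarcoma cells (TC32/TC71), STR-authenticated, grown in RPMI 1640 with 10% FBS, 2mM L-Gln and penicillin/streptomycin. Cells exposed to test compound for 48 h and cell number recorded across a dose range. IC50 from non-linear regression over at least 3 independent experiments.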

CD-1 mice = test: Maximum tolerated dose in healthy CD-1 mice; conditions: mouse, in vivo
rat = test: Rat toxicity: liver enzymes, liver synthetic function, hematopoiesis; conditions: in vivo, 8 mg/kg
[2] = Serum drug levels in mice; conditions: mouse, in vivo
[3] = tested on: EWS-FLI1 target genes EZH2, NR0B1, and ID2; test: Immunoblot of EWS-FLI1 downstream targets; format: cell-based; conditions: TC32 cells, 50 nmol/L, 18 h
HepG2 cells = test: Time-lapse microscopy of HepG2 proliferation; format: cell-based; conditions: 50 nmol/L mithramycin, 50 nmol/L EC-8042 or 7.5 nmol/L EC-8105
γH2AX phosphorylation = test: DNA damage by phosphorylation of γH2AX; format: cell-based; conditions: 50 nmol/L mithramycin, 50 nmol/L EC-8042 or 7.5 nmol/L EC-8105
TC71 xenograft [4] = test: TC71 Ewing sarcoma xenograft in nude mice; format: in vivo
[5] = tested on: NR0B1 expression (EWS-FLI1 activity); test: Immunofluorescence for NR0B1 in xenograft tumor tissue; format: in vivo, mouse; conditions: TC71 xenograft, day 3 of treatment, IP
TC71 xenograft [6] = conditions: TC32 and TC71 xenografts, 1 mg/kg IP M/W/F; cited from earlier work

Compound | effect on panel of EWS-FLI1 target genes ([1]; Fig. 3B, legend: 15 nM for 18 h or 3 h) | concentration showing equivalent suppression of EWS-FLI1 targets NR0B1, EZH2, and ID2 [1] | IC50 (Ewing sarcoma cells) | Intraperitoneal MTD (CD-1 mice; ip) | Intravenous MTD (CD-1 mice; iv) | other toxicities (myelosuppression, compromise of liver synthetic function) (rat) | serum levels of drug [2] | suppression of EWS-FLI1 targets EZH2, NR0B1, and ID2 at the protein level [3] | proliferation of HepG2 cells (HepG2 cells) | DNA damage as measured by phosphorylation of γH2AX (γH2AX phosphorylation) | tumor regression (TC71 xenograft [4]; 24 mg/kg IP (12% of the IP MTD)) | tumor growth rate less per day than the control (TC71 xenograft [4]; 24 mg/kg IP M/W/F, while being treated) | mean tumor size on day 11 of treatment (TC71 xenograft [4]; 24 mg/kg IP, control 3177 mm^3) | tumor growth less per day than the control (TC71 xenograft [4]; 24 mg/kg IV Q3D, while on treatment) | survival of treated cohort (TC71 xenograft [4]; 24 mg/kg IV, P <0.0001) | EWS-FLI1 activity in tumor tissue by NR0B1 immunofluorescent staining [5] | fold change in NR0B1 expression ([1]; TC32 cells, 50 nmol/L, 12 hr, qPCR vs GAPDH) | xenograft tumor growth (TC71 xenograft [6])
CO[C@@H]([C@@H]1Cc2cc3cc(O[C@H]4CC(O[C@H]5CC(O)[C@H](O)C(C)O5)[C@H](O)C(C)O4)c(C)c(O)c3c(O)c2C(=O)[C@H]1O[C@H]1CC(O[C@H]2CC(O[C@H]3CC(O)[C@H](O)C(C)O3)[C@@H](O)C(C)O2)[C@H](O)C(C)O1)[C@@H](O)C(C)=O (stereo partly drawn) [EC-8042] | All the EWS-FLI1 induced targets were suppressed and all the repressed targets were induced to a comparable extent as mithramycin | 50 nmol/L | 37.8 nM | 200 mg/kg | 64 mg/kg | no evidence of other toxicities | 4.295 µM | suppressed | neither EC-8105 or EC-8042 had any effect | no DNA damaging effects | every tumor in every mouse showed some level of regression | 268.2 mm^3 | 422.5 mm^3 | 151 mm^3 | extended the survival | clear suppression of EWS-FLI1 activity |  | 
mithramycin [reference compound] |  | 50 nmol/L | 15.5 nM |  |  |  |  | suppressed |  |  |  |  |  |  |  |  | 0.48 | markedly suppresses and even regresses tumor growth
